Data: ChEMBL document CHEMBL4699593, “Identification of 2,4-Disubstituted Imidazopyridines as Hemozoin Formation Inhibitors with Fast-Killing Kinetics and In Vivo Efficacy in the Plasmodium falciparum NSG Mouse Model” (J Med Chem, 2020)
Converted amounts (≈) assume the structure as drawn.

Key:
[1] = tested on: Plasmodium falciparum; test: Antiplasmodial activity against multidrug-sensitive asexual blood stage Plasmodium falciparum NF54 strain assessed as reduction in parasite growth after 72 hrs by NBT reagent based LDH assay; format: functional, organism-based; conditions: NF54, 72 h
[2] = tested on: Plasmodium falciparum; test: Antiplasmodial activity against multidrug-resistant asexual blood stage Plasmodium falciparum K1 strain assessed as reduction in parasite growth after 72 hrs by NBT reagent based LDH assay; format: functional, organism-based; conditions: K1, 72 h
Outline: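 Asexual blood-stage K1 (multidrug-resistant) parasites were read out by the parasite lactate dehydrogenase (pLDH) assay. […] Most individual values varied less than 2× (maximum 3×).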

[3] = Aqueous solubility of compound in phosphate buffer saline at pH 6.5 incubated for 20 hrs under shaking condition by shake-flask method based HPLC-DAD analysis; format: physicochemical; conditions: phosphate buffered saline
Outline: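 Equilibrium aqueous solubility was measured at pH 6.5 using a miniaturized shake-flask method.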

[4] = tested on: CHO; test: Cytotoxicity against CHO cells assessed as reduction in cell viability by MTT assay; format: cell-based, Cricetulus griseus; conditions: chinese hamster
Outline: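 Cytotoxicity was measured in Chinese hamster ovary (CHO) cells and reported as CC50. The selectivity index is CC50 divided by NF54 IC50.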

[5] = Apparent intrinsic clearance in mouse liver microsomes at 0.1 uM in presence of NADPH by LC-MS/MS analysis; format: ADME, Microsome
Outline: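 Compound was incubated with mouse liver microsomes for 30 min. Apparent intrinsic clearance (CL_int,app) is reported in μL/min/mg.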

[6] = Selectivity index, ratio of CC50 for cytotoxicity against CHO cells assessed as reduction in cell viability to IC50 for antiplasmodial activity against multidrug-sensitive Plasmodium falciparum NF54 assessed as reduction in parasite growth; format: toxicity, cell-based; conditions: hamster, read-out: Ratio CC50/IC50
[7] = Cmax in Balb/C mouse at 2 mg/kg, iv by LC-MS/MS analysis; format: ADME, organism-based; set-up: route intravenous, dose 2 mg/kg; conditions: in vivo
Outline: (§1)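 Healthy Balb/c mice dosed i.v. or orally. Parameters come from non-compartmental analysis of compound concentration over time. […] Clearance is blood clearance (CL_b).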

[8] = Cmax in Balb/C mouse at 10 mg/kg, po by LC-MS/MS analysis; format: ADME, organism-based; set-up: route oral, dose 10 mg/kg; conditions: in vivo; outline: as §1
[9] = Tmax in Balb/C mouse at 10 mg/kg, po by LC-MS/MS analysis; format: ADME, organism-based; conditions: in vivo
Outline: (§2)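 Healthy Balb/c mice were given the compound i.v. or orally. Parameters come from non-compartmental analysis: AUC from 0 h to t_last, blood clearance, volume at steady state, terminal half-life, Tmax. Oral bioavailability F is derived from the i.v. and p.o. data.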

[10] = Terminal half life in Balb/C mouse at 2 mg/kg, iv by LC-MS/MS analysis; format: ADME, organism-based; conditions: in vivo, read-out: beta t1/2 (converted); outline: as §2
[11] = Terminal half life in Balb/C mouse at 10 mg/kg, po by LC-MS/MS analysis; format: ADME, organism-based; conditions: in vivo, read-out: beta t1/2 (converted); outline: as §2
[12] = Clearance in Balb/C mouse blood at 2 mg/kg, iv by LC-MS/MS analysis; format: ADME, organism-based; conditions: whole blood; outline: as §1
[13] = Volume of distribution at steady state in Balb/C mouse at 2 mg/kg, iv by LC-MS/MS analysis; format: ADME, organism-based; conditions: in vivo, read-out: Vdss; outline: as §2
[14] = AUC (0 to t) in Balb/C mouse at 2 mg/kg, iv by LC-MS/MS analysis; format: ADME, organism-based; set-up: dose 2 mg/kg; conditions: in vivo; outline: as §1
[15] = AUC (0 to t) in Balb/C mouse at 10 mg/kg, po by LC-MS/MS analysis; format: ADME, organism-based; set-up: dose 10 mg/kg; conditions: in vivo; outline: as §1
[16] = Oral bioavailability in Balb/C mouse at 10 mg/kg by LC-MS/MS analysis; format: ADME, organism-based; conditions: in vivo; outline: as §2
[17] = Ratio of unbound average drug concentration in Balb/c mouse at 10 mg/kg, po measured at 24 hrs to IC50 for antiplasmodial activity against multidrug-sensitive Plasmodium falciparum NF54 asexual blood stage assessed as reduction in parasite growth after 72 hrs by LDH assay; format: organism-based; conditions: in vivo
[18] = tested on: Plasmodium berghei; test: Antiplasmodial activity against luciferase-expressing Plasmodium berghei sporozoites liver stage infected in human HepG2 cells expressing GFP-CD81 fusion protein incubated for 48 hrs by luciferase reporter gene based bioluminescence assay; format: functional, organism-based; conditions: HepG2, 48 h
Outline: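 Liver-stage activity was measured in vitro with rodent P. berghei sporozoites. Values are the mean of 3 technical replicates from the luciferase assay; individual values varied less than 2×.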

[19] = tested on: Plasmodium falciparum; test: Antiplasmodial activity against early stage (I to III) Plasmodium falciparum NF54 gametocytes incubated for 48 hrs under hypoxia condition by luciferase reporter gene assay; format: functional, organism-based; conditions: NF54, 48 h
[20] = tested on: Plasmodium falciparum; test: Antiplasmodial activity against late stage (IV/V) Plasmodium falciparum NF54 gametocytes incubated for 48 hrs under hypoxia condition by luciferase reporter gene assay; format: functional, organism-based; conditions: NF54, 48 h
[21] = tested on: Plasmodium falciparum; test: Antiplasmodial activity against late stage (IV/V) Plasmodium falciparum NF54 gametocytes at 5 uM incubated for 48 hrs under hypoxia condition by luciferase reporter gene assay relative to control; format: functional
[22] = tested on: Hemozoin; test: Inhibition of beta-hematin formation assessed as reduction in hemozoin formation incubated for 5 hrs by NP40 detergent-mediated assay
Outline: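 Synthetic hemozoin (β-hematin) formation is driven by the detergent Nonidet P-40. Pyridine is then added to detect unreacted hematin. IC50 is derived from this read-out.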

[23] = tested on: Plasmodium falciparum; test: Antiplasmodial activity against early ring-stage synchronized Plasmodium falciparum assessed as increase in free heme after 32 hrs by Giemsa-staining based haemocytometric counting method; format: functional, organism-based
Outline: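 Whole-parasite cell fractionation assay run as a dose response. Free heme and hemozoin were measured intracellularly across increasing compound concentrations.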

[24] = tested on: Plasmodium falciparum; test: Antiplasmodial activity against early ring-stage synchronized Plasmodium falciparum assessed as decrease in hemozoin formation after 32 hrs by Giemsa-staining based haemocytometric counting method; format: functional, organism-based
[25] = Cmax in Balb/C mouse at 20 mg/kg, po by LC-MS/MS analysis; format: ADME, organism-based; set-up: route oral, dose 20 mg/kg; conditions: in vivo; outline: as §1
[26] = Tmax in Balb/C mouse at 20 mg/kg, po by LC-MS/MS analysis; format: ADME, organism-based; conditions: in vivo; outline: as §2
[27] = Terminal half life in Balb/C mouse at 20 mg/kg, po by LC-MS/MS analysis; format: ADME, organism-based; conditions: in vivo, read-out: beta t1/2 (converted); outline: as §2
[28] = AUC (0 to t) in Balb/C mouse at 20 mg/kg, po by LC-MS/MS analysis; format: ADME, organism-based; set-up: dose 20 mg/kg; conditions: in vivo; outline: as §1
[29] = Oral bioavailability in Balb/C mouse at 20 mg/kg by LC-MS/MS analysis; format: ADME, organism-based; conditions: in vivo; outline: as §2
[30] = Ratio of unbound average drug concentration in Balb/c mouse at 20 mg/kg, po measured at 24 hrs to IC50 for antiplasmodial activity against multidrug-sensitive Plasmodium falciparum NF54 asexual blood stage assessed as reduction in parasite growth after 72 hrs by LDH assay; format: organism-based; conditions: in vivo
[31] = molecular target: Voltage-gated inwardly rectifying potassium channel KCNH2 (Homo sapiens, UniProt Q12809); test: Inhibition of human ERG by patch clamp method
Voltage-gated inwardly rectifying potassium channel KCNH2, sequence (Q12809 whole entry): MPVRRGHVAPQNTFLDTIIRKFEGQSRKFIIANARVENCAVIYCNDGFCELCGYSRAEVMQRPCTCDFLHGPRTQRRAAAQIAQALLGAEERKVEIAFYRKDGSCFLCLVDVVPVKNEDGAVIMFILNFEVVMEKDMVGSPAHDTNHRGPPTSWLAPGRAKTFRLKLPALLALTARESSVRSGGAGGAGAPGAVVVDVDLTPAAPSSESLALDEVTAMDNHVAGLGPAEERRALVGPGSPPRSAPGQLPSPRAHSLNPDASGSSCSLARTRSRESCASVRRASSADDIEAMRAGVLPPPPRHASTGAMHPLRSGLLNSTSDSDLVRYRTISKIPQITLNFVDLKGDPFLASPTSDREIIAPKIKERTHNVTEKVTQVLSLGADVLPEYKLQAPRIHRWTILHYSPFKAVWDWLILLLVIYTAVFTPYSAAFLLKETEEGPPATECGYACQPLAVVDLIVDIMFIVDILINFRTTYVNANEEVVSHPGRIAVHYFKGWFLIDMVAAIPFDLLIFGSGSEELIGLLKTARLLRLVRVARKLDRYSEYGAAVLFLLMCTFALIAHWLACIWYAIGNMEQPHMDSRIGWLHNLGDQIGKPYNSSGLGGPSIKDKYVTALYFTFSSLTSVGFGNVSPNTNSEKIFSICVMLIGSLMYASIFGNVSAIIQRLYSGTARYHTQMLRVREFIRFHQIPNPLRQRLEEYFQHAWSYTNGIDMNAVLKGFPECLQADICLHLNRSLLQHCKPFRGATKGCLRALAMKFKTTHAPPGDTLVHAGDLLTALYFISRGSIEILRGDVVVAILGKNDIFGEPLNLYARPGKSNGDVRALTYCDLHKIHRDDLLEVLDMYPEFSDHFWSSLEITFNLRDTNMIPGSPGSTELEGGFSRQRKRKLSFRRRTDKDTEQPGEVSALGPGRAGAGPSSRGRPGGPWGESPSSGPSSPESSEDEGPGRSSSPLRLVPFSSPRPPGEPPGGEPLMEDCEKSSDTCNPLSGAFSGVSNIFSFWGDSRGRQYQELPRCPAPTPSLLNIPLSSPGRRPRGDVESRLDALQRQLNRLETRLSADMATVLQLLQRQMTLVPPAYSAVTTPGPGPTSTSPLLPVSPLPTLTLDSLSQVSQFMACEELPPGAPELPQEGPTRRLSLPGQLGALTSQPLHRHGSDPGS

Compound	IC50 [1] [µM]	IC50 [2] [µM]	solubility thermodynamic at 20 h [3] [µM]	CC50 [4] [µM]	CLH [5] [µL/min/mg]	selectivity ratio [6]	Cmax [7] [nM]	half-life [10] [h]	clearance [12] [mL/min/kg]	Vd [13] [L/kg]	AUCt [14] [µM·h]	other results
CN1CCC(N2CCCN(c3nccc4[nH]c(-c5ccc(F)c(F)c5)nc34)CC2)CC1	0.035	0.22	200 (≈ 85.3 µg/mL)	17	> 200	490						
CN1CCN(CC2CCN(c3cncc4[nH]c(-c5cc(F)cc(F)c5)nc34)CC2)CC1	0.13	0.33	125 (≈ 53.3 µg/mL)	46			100	6.9	71.8	51	0.967	Cmax [8]: 400 nM; Tmax [9]: 3.5 h; half-life [11]: 4.9 h; AUCt [15]: 3.57 µM·h; bioavailability [16]: 73%; Ratio [17]: 0.3
NC1CCN(c2nccc3[nH]c(-c4cccc(OC(F)(F)F)c4)nc23)CC1	0.073	1.2	200 (≈ 75.5 µg/mL)	42								IC50 [18]: 14 µM; IC50 [19]: 0.78 µM; IC50 [20]: 2.8 µM; inhibition at 5 µM [21]: 95%; IC50 [22]: 148 µM; Activity [23]: Dose-dependent effect; Activity [24]: Dose-dependent effect
Cn1ccnc1N1CCN(CC2CCN(c3nccc4[nH]c(-c5cc(F)cc(F)c5)nc34)CC2)CC1	0.029	0.053	135 (≈ 66.5 µg/mL)	33		1140	1600	12.2	9	6	7.88	Cmax [25]: 1700 nM; Tmax [26]: 2.3 h; half-life [27]: 9.2 h; AUCt [28]: 19 µM·h; bioavailability [29]: 24%; Ratio [30]: 1.5
CN1CCCN(c2nccc3[nH]c(-c4ccc(F)c(F)c4)nc23)CC1	0.061	0.1	170 (≈ 58.4 µg/mL)	14	145							IC50 [31]: 0.4 µM
